Screens: PubChem, several laboratories
Most compounds without a hit are left out; they make up all but 3.3% or so of the library.
ATG4B inhibitor: blocks human ATG4B protease cleavage of LC3 substrate; ATG4B cleavage of LC3-PLA2, NBD-HPC fluorescence, 1 h; 0.51% of 340,000 active; inhibition, % at 8.33 µM; in the data active = inhibition above about 40%
Target sequence (Q9Y4P1 whole entry, looked up): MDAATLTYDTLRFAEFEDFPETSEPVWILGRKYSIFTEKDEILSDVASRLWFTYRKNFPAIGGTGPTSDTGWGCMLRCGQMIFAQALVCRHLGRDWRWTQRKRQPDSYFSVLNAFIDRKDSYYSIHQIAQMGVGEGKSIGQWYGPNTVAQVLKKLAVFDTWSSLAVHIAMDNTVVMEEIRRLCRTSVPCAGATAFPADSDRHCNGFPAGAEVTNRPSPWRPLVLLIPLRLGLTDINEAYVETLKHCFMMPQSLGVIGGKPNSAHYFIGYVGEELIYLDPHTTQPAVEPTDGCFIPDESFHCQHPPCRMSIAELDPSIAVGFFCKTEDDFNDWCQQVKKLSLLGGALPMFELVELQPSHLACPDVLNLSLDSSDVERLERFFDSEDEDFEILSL
Exocytosis inh: lytic granule exocytosis inhibition; TALL-104 LAMP-1 surface exposure, flow cytometry; cells stimulated with thapsigargin and PMA; inhibition, % at 10 µM; 0.66% of 360,000 active;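 active = inhibition above about 55%, limit read from the data; inconclusive = no clear call, values can overlap the other calls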
CendR NRP1 mod: alters CendR peptide binding to human NRP-1; inhibition, % at 25 µM; O14786; FAM-RPARPAR peptide binding to NRP-1, fluorescence polarization; 0.85% of 360,000 active; AID 602438;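 active = inhibition or corrected inhibition above about 18%, plus a signal ratio from 0.5 to 1.5, limit read from the data, passing the limit was not always enough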
Arrestin-AP2 inh: human beta-arrestin and AP2 interaction inhibition; FITC-arrestin peptide / GST-AP2 beads, flow cytometry; AP2 beta2 appendage carries R879A mutation; inhibition, % at 10 µM; 0.31% of 340,000 active; AID 504490;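 active = inhibition above a set limit, near 3 SD of compounds lacking own fluorescence, cut at about 54% in these data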;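 note: plate controls were DMSO wells for no effect and 5 µM unlabelled arrestin peptide for full effect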
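system = GST-tagged AP2 beta2-adaptin appendage (R879A) on 4 µm glutathione beads | reagent = FITC-labelled arrestin peptide probe, 50 nM final | schedule = compound with beads 12 min RT, then probe 1 h RT | signal = HyperCyt-sampled flow cytometry, FL1 channel, ex 488/em 535 nm | read-out = percent response from loss of bead-bound FITC fluorescence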
ABCB6 inh 2: inhibitors of human ABC transporter ABCB6; Q9NP58; K562-ABCB6 porphyrin accumulation, flow cytometry, 1 h; active compounds read low; fluorescence ratio to DMSO, % at 10 µM; 0.19% of 360,000 active;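 active = fluorescence ratio to DMSO below 75%, the collection mean minus 3 SD; inconclusive = too few cells collected in the well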;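 note: signal is porphyrin accumulated inside mitochondria; 100% equals median channel fluorescence of DMSO control wells; lower ratio means ABCB6 inhibition with less porphyrin fluorescence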
Myeloid diff 2: myeloid differentiation induction. ER-HoxA9 myeloid progenitors, lysozyme-GFP differentiation, flow cytometry. AID 624256. calls only at 10 µM. 1% of 360,000 active;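 active = normalized GFP-positive differentiation at or above the plate's own cutoff, the solvent-only control mean plus 3 SD; inconclusive = no clear call, values can overlap the other calls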;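 note: cells exposed to compound for four days before flow analysis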
Granule exo CP1: blocks lytic granule exocytosis. shares compounds with Exocytosis inh. TALL-104 cells, LAMP-1 externalization, flow cytometry; stimulated with PMA plus thapsigargin. inhibition, % at 10 µM. 11% of 1,500 active; in the data active = inhibition above about 60%;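 note: 0% = stimulated vehicle wells and 100% = unstimulated wells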
Starred values were filed as active, the others as inactive; i = inactive; u = inconclusive; x = no result shown.

SMILES	ATG4B inhibitor	Exocytosis inh	CendR NRP1 mod	Arrestin-AP2 inh	ABCB6 inh 2	Myeloid diff 2	Granule exo CP1
CC1CCCN(c2ccc(C(=O)NCc3ccco3)cc2[N+](=O)[O-])C1 (centres undefined)	8	1	9	9	97	i	x
CCn1c2c(c3cc(OCC(C)C)ccc31)CCCC2=O	-8	58*	4	-6	91	i	-4
Cc1nc2ccccc2n1C1CCN(C(=O)Nc2ccccc2)CC1	-5	8	1	18	92	i	x
CCCCN(CCCNC(=O)CN1C(=O)COc2ccc(S(=O)(=O)N3CCC(C)CC3)cc21)Cc1ccccc1	-5	60*	1	24	99	i	-4
COCc1cc(S(=O)c2ccc(Cl)cc2)nc(C)n1 (centres undefined)	5	1	10	7	97	i	x
O=S(=O)(c1cccc2cnccc12)N1CCNCC1	7	-1	-5	26	96	i	x
O=C(Nc1ccc2c(c1)CCO2)Nc1nnc([C@H]2C[C@H](O)[C@@H](CO)O2)s1	x	-1	-4	x	104	i	x
CSc1nnc(CNS(=O)(=O)c2ccc(Br)cc2)n1C	4	-16	-4	-3	102	i	x
COC(=O)c1c(NC(=O)c2nc3ccccc3s2)sc2c1CC(C)(C)NC2(C)C	-11	67*	-4	13	94	i	85*
CC(=O)Nc1ccc(Sc2ccccc2C(=O)O)c(C(=O)O)c1	2	0	6	25	102	i	x
C[C@H](CO)N1C[C@H](C)[C@H](CN(C)C(=O)CC2CC2)Oc2cc(Br)ccc2S1(=O)=O	x	17	-8	x	100	i	x
COc1cccc(CC2(CO)CCCN(Cc3ccc(OC)c(C)c3OC)C2)c1 (centres undefined)	-7	60*	-2	10	95	i	-10
C[C@H](CO)N1C[C@H](C)[C@@H](CN(C)C(=O)NC2CCCCC2)Oc2ccc(NS(C)(=O)=O)cc2C1=O	-3	73*	1	41	97	i	0
CCCCCOc1ccc(/C=c2\sc3nc(=O)c(-c4ccccc4)nn3c2=O)cc1OC	-3	0	-24	9	103	i	x
COc1ccc(CCNCc2cc(C)n(-c3ccc(OC)cc3)c2C)cc1	0	61*	-4	13	99	i	1
CCN(Cc1ccccc1)CC(O)COC(c1ccc(OC)cc1)c1ccc(OC)cc1 (centres undefined)	3	66*	-3	-3	110	i	-11
c1ccc(CN2CCCC3(CCCN(Cc4nc(COc5ccccc5)no4)C3)C2)cc1 (centres undefined)	0	60*	13	-3	100	i	-4
COC(=O)c1ccc(N2CCCCC2)c(NC(=O)c2ccco2)c1	3	93*	-14	26	100	i	-4
CCCc1nc2cc3c(cc2[nH]1)n(C)c(=O)n3C	4	-4	2	-6	93	i	x
O=C(c1cc(F)ccc1F)C1CCCN(C(=O)c2ccc3nccnc3c2)C1 (centres undefined)	3	-1	-9	46	102	i	x
O=C(Nc1ccc(NC(=O)C2CC2)nc1)c1ccccn1	-13	0	-7	6	102	i	x
O=C1CC2(CCCCCC2)Oc2ccccc21	10	63*	19	5	92	i	-14
COc1ccccc1NC(=O)CNC(c1ccccc1)c1ccccc1	2	77*	1	0	95	i	-12
Cc1noc(C)c1CSCC(=O)OCC(=O)Nc1ccc(OC(F)(F)F)cc1	x	-3	6	x	99	i	x
O=C(CCN1CCc2ccccc2C(c2ccccc2)C1)c1ccc2c(c1)OCCO2 (centres undefined)	8	96*	9	-11	97	i	81*
SMILES	ATG4B inhibitor	Exocytosis inh	CendR NRP1 mod	Arrestin-AP2 inh	ABCB6 inh 2	Myeloid diff 2	Granule exo CP1
N[C@@H](Cc1ccc(O)c(O)c1)C(=O)O	6	-5	5	-1	100	i	x
Cc1ccc2nc3c(cc(C(=O)NCCc4ccccc4)c(=N)n3CCCN3CCOCC3)c(=O)n2c1	8	80*	-1	10	97	x	-2
CC(NCCCOc1cccc2ccccc12)c1ccccc1 (centres undefined)	-9	61*	-1	-23	99	i	-5
CCOCCCNC(=S)N1CCN(Cc2ccc3c(c2)OCO3)CC1	-1	-2	-9	22	96	i	x
CN1CCN(c2ccc(Nc3ccnc4cc(Cl)ccc34)cc2)CC1	2	67*	-4	7	101	i	-11
CC(NC(=O)C1CCN(S(=O)(=O)c2ccc(Br)s2)CC1)c1ccccc1 (centres undefined)	-19	66*	3	-12	102	i	-11
O=C(NC1CCCCC1)c1cccnc1Sc1ccccc1	-10	-8	-5	-7	94	i	x
CCN(CC)S(=O)(=O)c1cccc(NC(=O)CCSc2ccc(Cl)cc2)c1	13	-2	6	11	99	i	x
CC(C)(CO)NC(=O)C12CC3CC(CC(Br)(C3)C1)C2	-9	6	0	-17	93	i	x
CC(=O)N1CCc2cc(S(=O)(=O)NCCC(=O)Nc3cc(C)cc(C)c3)ccc21	-18	-2	9	-2	95	i	x
COc1ccc(S(=O)(=O)N2CCN(C(=O)CSC(=S)N3CCCC3)CC2)cc1	-14	-1	-5	-10	98	i	x
O=C(CN(Cc1ccc(Br)cc1)S(=O)(=O)c1ccccc1)NCc1cccnc1	-2	3	8	5	95	i	x
Cc1cccc(NC(=O)C2(c3cccs3)CCOCC2)n1	18	1	-4	12	103	i	x
CC1=C(C(=O)OCc2ccc(C)cc2)C(c2ccc(O)c([N+](=O)[O-])c2)NC(=O)N1 (centres undefined)	3	0	1	-9	104	i	x
O=C1c2cccc3cccc(c23)C(=O)N1CC1CCN(CC(O)COc2ccc3ccccc3c2)CC1 (centres undefined)	-26	58*	-7	-4	92	i	40
CCCCc1nnc(NC(=O)COC)s1	-2	-3	10	1	96	i	x
COc1ccc(C(=O)Nc2sc3c(c2C(=O)NCc2ccco2)CCCC3)cc1OC	-19	56*	2	-4	89	i	5
